Results taken from ChEMBL document CHEMBL3621064, “Fungal metabolite ophiobolin A as a promising anti-glioma agent: In vivo evaluation, structure-activity relationship and unique pyrrolylation of primary amines” (Bioorg Med Chem Lett, 2015).
Activity calls are given as the source filed them. The rule behind the calls is not given here.

What was measured:
[1] = Antiproliferative activity against human U373 cells by MTT assay; type: functional, U-373MG ATCC; details: U373 MG
Method in brief: (§1)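 Cell lines grown in RPMI with 10% heat-inactivated fetal calf serum, 4 mM glutamine, gentamicin, penicillin and streptomycin. Growth inhibition by colorimetric MTT assay across a five-line panel: U373 GBM, A549 NSCLC and SKMEL-28 melanoma (apoptosis-resistant), plus Hs683 oligodendroglioma and MCF-7 breast (apoptosis-sensitive).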

[2] = Antiproliferative activity against human Hs683 cells by MTT assay; type: functional; details: Hs 683; method in brief: as §1
[3] = test system: A549; experiment: Antiproliferative activity against human A549 cells by MTT assay; type: functional; method in brief: as §1
[4] = test system: MCF7; experiment: Antiproliferative activity against human MCF7 cells by MTT assay; type: functional; method in brief: as §1
[5] = test system: SK-MEL-28; experiment: Antiproliferative activity against human SK-MEL-28 cells by MTT assay; type: functional; method in brief: as §1
[6] = test system: U-251; experiment: Antitumor activity against luciferase expressing human U251 cells xenografted in mouse assessed as inhibition of tumor growth at 10 mg/kg, ip dosed as 3 doses per week for 21 days; type: functional, organism-based
Method in brief: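 Orthotopic U251-luciferase human GBM tumors in mice; 10 mg/kg IP 3x weekly for 21 days versus 0.9% saline vehicle; relative tumor growth followed by temporal bioluminescence imaging.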

[7] = test system: Brain; experiment: Drug level in brain tumor of luciferase expressing human U251 cells xenografted mouse dosed intravenously and measured after 15 mins; type: ADME, organism-based, U-251; details: in vivo, iv, 0.25 h
Method in brief: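 Single intravenous injection into lateral tail vein of a mouse bearing a brain tumor; brain tumor extract taken 15 min post administration and analysed for intact compound.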

[8] = test system: U-251; experiment: Antitumor activity against luciferase expressing human U251 cells xenografted in mouse assessed as increase in mouse survival at 10 mg/kg, ip dosed as 3 doses per week for 21 days; type: functional, organism-based
Method in brief: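 Orthotopic mouse GBM model inoculated with 1×10^6 U251-LUC cells; 10 mg/kg IP 3x per week for 21 days, 0.9% saline vehicle control; mice without signs of GBM sacrificed on day 100 after inoculation and counted as long-term survivors; survival monitored.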

[9] = Growth inhibition of human NCI60 cells; type: functional

| GI50 [3] [µM] | GI50 [4] [µM] | GI50 [5] [µM] | Structure (SMILES) | GI50 [1] [µM] | GI50 [2] [µM] | TGI [6] | Drug uptake [7] | Activity [8] | GI50 [9] [µM] |
| --- | --- | --- | --- | --- | --- | --- | --- | --- | --- |
| 35 | 23 | 33 | CC(C)=C[C@H]1C[C@H](C)[C@]2(CC[C@]3(C)C[C@H]4c5c(cn(CCc6ccc(O)cc6)c5C[C@@]4(C)O)/C=C\[C@H]32)O1 | 54 | 33 | – | – | – | – |
| 34 | 27 | 29 | CC(C)=C[C@H]1C[C@H](C)[C@]2(CC[C@]3(C)C[C@H]4c5c(cnnc5C[C@@]4(C)O)CC[C@H]32)O1 | 30 | 29 | – | – | – | – |
| 15 | 12 | 23 | C#CCCCOC(=O)/C=C/C1=C/C[C@@H]2[C@](C)(CC[C@@]23O[C@@H](C=C(C)C)C[C@@H]3C)C[C@H]2[C@@H]1C(=O)C[C@@]2(C)O | 20 | 12 | – | – | – | – |
| 27 | 26 | 28 | CC(C)=C[C@H]1C[C@H](C)[C@]2(CC[C@]3(C)C[C@H]4[C@H](C(=O)C[C@@]4(C)O)C(/C=C/C#N)=C\C[C@H]32)O1 | 27 | 22 | – | – | – | – |
| 59 | 43 | 86 | COC(=O)/C=C/C1=C/C[C@@H]2[C@](C)(CC[C@@]23O[C@@H](C=C(C)C)C[C@@H]3C)C[C@H]2[C@@H]1C(=O)C[C@@]2(C)O | 86 | 59 | – | – | – | – |
| 0.3 | 0.2 | 0.2 | CCCO[C@H]1O[C@@]2(OCCC)C[C@@](C)(O)[C@H]3C[C@@]4(C)CC[C@@]5(O[C@@H](C=C(C)C)C[C@@H]5C)[C@@H]4C/C=C/1[C@H]32 | 0.4 | 0.2 | – | – | – | – |
| 1 | 1.4 | 0.6 | C#CCCCCOC(C)(C)[C@@H](Br)[C@H]1C[C@H](C)[C@]2(CC[C@]3(C)C[C@H]4[C@H](C(=O)C[C@@]4(C)O)/C(C=O)=C\C[C@H]32)O1 | 2.2 | 0.8 | – | – | – | – |
| 6 | 13 | 6 | CC(=O)O[C@]1(C)Cc2occ3c2[C@@H]1C[C@@]1(C)CC[C@@]2(O[C@@H](C=C(C)C)C[C@@H]2C)[C@@H]1/C=C\3 | 8 | 11 | – | – | – | – |
| 0.3 | 0.2 | 0.1 | CCOC1O[C@@]2(OCC)C[C@@](C)(O)[C@H]3C[C@@]4(C)CC[C@@]5(O[C@@H](C=C(C)C)C[C@@H]5C)[C@@H]4C/C=C/1[C@H]32 (mixture of isomers) | 0.4 | 0.2 | – | – | – | – |
| 51 | 40 | 58 | CC(C)=C[C@H]1C[C@H](C)[C@]2(CC[C@]3(C)C[C@H]4c5c(cn(Cc6ccccc6)c5C[C@@]4(C)O)/C=C\[C@H]32)O1 | 69 | 46 | – | – | – | – |
| 0.9 | 1.2 | 0.6 | CCOC(C)(C)[C@@H](Br)[C@H]1C[C@H](C)[C@]2(CC[C@]3(C)C[C@H]4[C@H](C(=O)C[C@@]4(C)O)/C(C=O)=C\C[C@H]32)O1 | 1.2 | 0.9 | – | – | – | – |
| > 100 | > 100 | > 100 | CC(=O)N[C@@H](CCCCn1cc2c3c1C[C@@](C)(O)[C@H]3C[C@@]1(C)CC[C@@]3(O[C@@H](C=C(C)C)C[C@@H]3C)[C@@H]1/C=C\2)C(=O)O | > 100 | > 100 | – | – | – | – |
| 0.6 | 0.6 | 0.4 | C[C@H]1C[C@H](C2OC2(C)C)O[C@@]12CC[C@]1(C)C[C@H]3[C@H](C(=O)C[C@@]3(C)O)/C(C=O)=C\C[C@H]12 (mixture of isomers) | 0.6 | 0.4 | – | – | – | – |
| 1.2 | 1.2 | 1 | C[C@H]1C[C@H]([C@H](Br)C(C)(C)OCc2cn(Cc3ccccc3)nn2)O[C@@]12CC[C@]1(C)C[C@H]3[C@H](C(=O)C[C@@]3(C)O)/C(C=O)=C\C[C@H]12 | 3.4 | 0.8 | – | – | – | – |
| 26 | 14 | 24 | CC(C)=C[C@H]1C[C@H](C)[C@]2(CC[C@]3(C)C[C@H]4c5c(cn(CCCCCCn6cc7c8c6C[C@@](C)(O)[C@H]8C[C@@]6(C)CC[C@@]8(O[C@@H](C=C(C)C)C[C@@H]8C)[C@@H]6/C=C\7)c5C[C@@]4(C)O)/C=C\[C@H]32)O1 | 30 | 25 | – | – | – | – |
| 3 | 4 | 3 | CC(=O)N[C@@H](CCCC/N=C/C1=C/C[C@@H]2[C@](C)(CC[C@@]23O[C@@H](C=C(C)C)C[C@@H]3C)C[C@H]2[C@@H]1C(=O)C[C@@]2(C)O)C(=O)O | 4 | 3 | – | – | – | – |
| 0.3 | 0.4 | 0.3 | CO[C@H]1O[C@@]2(OC)C[C@@](C)(O)[C@H]3C[C@@]4(C)CC[C@@]5(O[C@@H](C=C(C)C)C[C@@H]5C)[C@@H]4C/C=C/1[C@H]32 | 0.4 | 0.4 | – | – | – | – |
| 0.8 | 0.8 | 0.6 | C#CCOC(C)(C)[C@@H](Br)[C@H]1C[C@H](C)[C@]2(CC[C@]3(C)C[C@H]4[C@H](C(=O)C[C@@]4(C)O)/C(C=O)=C\C[C@H]32)O1 | 1.4 | 0.6 | – | – | – | – |

| Structure (SMILES) | GI50 [3] [µM] | GI50 [4] [µM] | GI50 [5] [µM] | GI50 [1] [µM] | GI50 [2] [µM] | TGI [6] | Drug uptake [7] | Activity [8] | GI50 [9] [µM] |
| --- | --- | --- | --- | --- | --- | --- | --- | --- | --- |
| CC(C)=C[C@H]1C[C@H](C)[C@]2(CC[C@]3(C)C[C@H]4[C@H](C(=O)C[C@@]4(C)O)/C(C=O)=C\C[C@H]32)O1 [OPHIOBOLIN A] | 0.1 | 0.06 | 0.05 | 0.06 | 0.02 | Active | Active | Active | 0.07 |
| CC(C)=C[C@H]1C[C@H](C)[C@]2(CC[C@]3(C)C[C@@H]4C(C)=CC(=O)[C@H]4/C(C=O)=C\C[C@H]32)O1 [3-ANHYDRO-6-EPI-OPHIOBOLIN A] | 9 | 10 | 8 | 18 | 8 | – | – | – | – |
